Experimental data pooled from the literature.
Target: TGF-beta receptor type-2 (TGFBR2, Homo sapiens, UniProt P37173)

With `O=C(Nc1cccnn1)N1CC(C/C=C/c2cncc(Oc3ccc(C(F)(F)F)cn3)n2)C1` the remaining binding was 100% (cell-free assay, competition with immobilised ligand; 1 µM).
With `O=C(Nc1cnn(-c2csc(C(=O)NC3COC3)c2)c1)Nc1c(F)cccc1Cl` the remaining activity was 82.6% (enzyme activity, inhibitor; 5 µM).
For `CC(C)(C)c1nc2c(s1)c1nc(N)ncc1c1ccc(NS(=O)(=O)c3c(F)cccc3F)c(F)c12`, the remaining activity was 81% (enzyme activity, inhibitor, radiometric; 1 µM).
With `Cc1nc(N2CC[C@@H](O)C2)ncc1-c1cc(C(F)(F)F)cc2[nH]ncc12` the remaining binding was 99% (cell-free assay, competition with immobilised ligand; 1 µM).
`c1ccc(-c2[nH]ncc2-c2ccnc3ccccc23)nc1` has a remaining signal of 109% (cell-free assay; 0.5 µM).
The remaining signal of `Nc1ncnc2occ(-c3ccc(NC(=O)Nc4cc(C(F)(F)F)ccc4F)cc3)c12` is reported as 99% (cell-free assay; 20 µM).
The remaining signal of `O=C1Nc2ccc(Cl)cc2C1=Cc1cc(Cl)c(O)c(Cl)c1` is reported as 94.9% (cell-free assay; 0.5 µM).
With `Cc1ccc(C(=O)Nc2ccc(CN3CCN(C)CC3)c(C(F)(F)F)c2)cc1C#Cc1cnc2cccnn12` the remaining signal was 76% (cell-free assay; 23.5 nM).
For `COc1cc2c(N3CCN(C(=O)Nc4ccc(OC(C)C)cc4)CC3)ncnc2cc1OCCCN1CCCCC1`, the remaining signal was 102% (cell-free assay; 0.5 µM).
With `CNCc1ccccc1-c1csc([C@@H](C)Nc2nc(C)nc3cc(OC)c(OC)cc23)c1` the remaining binding was 91% (cell-free assay, competition with immobilised ligand; 1 µM).
The remaining activity of `O=C(Nc1cnn(-c2csc(C(=O)NC3COC3)c2)c1)Nc1ccccc1Cl` is reported as 113% (enzyme activity, inhibitor; 5 µM).
With `COc1cc(Cl)c(C(=O)N[C@@H](CN[C@H]2CC[C@@H](N)CC2)Cc2ccc(C#N)cc2)cc1-c1ccc(CN[C@H](C)c2ccc(C)cc2)o1` the remaining activity was 94% (enzyme activity, inhibitor; 1 µM).
